The test system of data set [1] is HFF. Nature of the data set: Toxicity to HFF at highest concentration. It is filed as cell-based. The note with it: human. The method in brief: (§1)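 Host-cell toxicity was tested on non-confluent fibroblast monolayers by 3H-thymidine incorporation, alongside visual inspection of monolayer integrity. Testing ran simultaneously with the parasite inhibition assay, and the highest concentration tested was scored.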

A further data set relates to Toxoplasma gondii. Put plainly: Antiparasitic activity against Toxoplasma gondii infected in HFF after 24 hrs by [3H]uracil incorporation assay. It is filed as functional. The procedure, abridged: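 Human foreskin fibroblasts were infected with T. gondii tachyzoites and given 1 h to invade before inhibitors were added. Cultures ran 3 days, then 3H-uracil was added for a further day. Parasite growth was read as uracil incorporation by liquid scintillation counting. MIC50 and MIC90 are the concentrations giving 50% and 90% growth inhibition. There were 6 replicate samples per group.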

Data set [2] concerns the target T1, Enoyl-acyl carrier reductase (Toxoplasma gondii, UniProt Q6UCJ9).
T1 sequence (Q6UCJ9 whole entry): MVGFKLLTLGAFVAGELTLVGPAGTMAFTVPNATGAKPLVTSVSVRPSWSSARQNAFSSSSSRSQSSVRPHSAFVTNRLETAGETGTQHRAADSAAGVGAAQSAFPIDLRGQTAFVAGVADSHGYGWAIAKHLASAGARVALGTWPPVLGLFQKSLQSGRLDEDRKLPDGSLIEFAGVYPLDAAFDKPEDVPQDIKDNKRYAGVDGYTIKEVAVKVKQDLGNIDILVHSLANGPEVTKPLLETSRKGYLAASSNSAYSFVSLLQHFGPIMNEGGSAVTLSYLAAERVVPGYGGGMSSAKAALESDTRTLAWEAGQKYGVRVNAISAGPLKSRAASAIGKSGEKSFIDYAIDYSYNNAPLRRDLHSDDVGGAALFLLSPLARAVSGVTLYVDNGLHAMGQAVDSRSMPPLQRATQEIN
Put plainly: Inhibition of Toxoplasma gondii enoyl reductase. The procedure, abridged:
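Recombinant TgENR (20 nM) was assayed in 100 mM Na/K phosphate pH 7.5, 150 mM NaCl and 100 μM NADH. Compounds were added in DMSO (2% final), and reactions were started at 25°C with 100 μM crotonyl-CoA. NADH consumption was followed at 340 nm.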

Data set [3] concerns HFF. Nature of the data set: Toxicity to HFF. It is filed as cell-based. The note with it: human. The method in brief:
as §1

In brackets after ≈: the same amount, converted by molar mass. Some results are limits rather than exact numbers.

In the case of `Oc1cc(Cl)ccc1Oc1ccc(-c2ccccc2)cc1`, the Activity entry in the data set on HFF [1] was “Non-toxic”. Moreover, in the data set on Toxoplasma gondii, the MIC50 was 6 µM (≈ 1.78 µg/mL) and the MIC90 amounted to 20 µM (≈ 5.94 µg/mL).
Turning to `CCCc1cc(O)c(Oc2ccc(C#N)cc2Cl)c(O)c1`, the IC50 in data set [2] was < 20 nM. Also, in the data set with HFF [1], the Activity result is listed as “Non-toxic”. For the same compound, in the data set on Toxoplasma gondii, the MIC50 was 15 µM (≈ 4.56 µg/mL) and the MIC90 came to 22 µM (≈ 6.68 µg/mL).
For the compound `CC(=O)Nc1ccc(Oc2ccc(Cl)cc2O)cc1`, in the data set on Toxoplasma gondii, the MIC50 is > 24 µM and the MIC90 was > 24 µM.
As for `CN(Cc1cc2ccccc2n1C)C(=O)/C=C/c1ccc(N)nc1`, the Activity with HFF [3] was > 6 µM. Moreover, in the data set on HFF [1], the Activity entry is “Non-toxic”. Besides, in the data set with Toxoplasma gondii, the MIC50 is > 6 µM and the MIC90 was > 6 µM.
As to `CC(=O)Nc1ccc(Oc2ccc(Cl)cc2O)cn1`, in the data set with Toxoplasma gondii, the MIC50 is > 24 µM and the MIC90 was > 24 µM.
`Oc1cc(Cl)ccc1Oc1cnccn1`: the Activity with HFF [3] was > 6 µM. Besides, the Activity result in the data set with HFF [1] is “Non-toxic”. In the data set on Toxoplasma gondii, the MIC50 is > 6 µM and the MIC90 is > 6 µM.
Take `Nc1cc(Cl)ccc1Oc1ccccc1`: the IC50 in data set [2] is > 20000 nM. For the same compound, in the data set with HFF [1], the Activity entry was “Non-toxic”. For the same compound, in the data set with Toxoplasma gondii, the MIC50 was found to be 6 µM (≈ 1.32 µg/mL) and the MIC90 was > 6 µM.
For `C/C=C/C=C/C(=O)Nc1ccc(Oc2ccc(Cl)cc2Cl)c(O)c1`, it took 2000 nM to reach half-maximal inhibition in data set [2] (IC50). Further, the Activity entry with HFF [1] was “Non-toxic”. Moreover, in the data set with Toxoplasma gondii, the MIC50 was 14 µM (≈ 5.1 µg/mL) and the MIC90 was determined as 22 µM (≈ 8.01 µg/mL).
As to `COc1ccc(COc2ccn(Cc3ccccc3Cl)c(=O)c2)cc1`, in data set [2], the IC50 was > 20000 nM. Further, the Activity result with HFF [1] is given as “Non-toxic”. In the data set with Toxoplasma gondii, this compound displayed an MIC50 of 17 µM (≈ 6.05 µg/mL) and an MIC90 of 23 µM (≈ 8.18 µg/mL).
In the case of `NC(=O)c1ccc(Cn2ccc(OCc3ccccc3)cc2=O)c(Cl)c1`, in the data set on Toxoplasma gondii, the MIC50 was > 24 µM and the MIC90 is > 24 µM.
On to `O=[N+]([O-])c1ccccc1Oc1ccc(Cl)cc1O`, for which the IC50 in data set [2] was found to be 290 nM. The Activity result with HFF [1] was “Non-toxic”. In the data set with Toxoplasma gondii, this compound registered an MIC50 of 14 µM (≈ 3.72 µg/mL) and an MIC90 of 23 µM (≈ 6.11 µg/mL).
In the same order, the values of `O=[N+]([O-])c1ccc(Oc2ccc(Cl)cc2O)cc1` are 45 nM, “Non-toxic”, 17 µM (≈ 4.52 µg/mL) and 23 µM (≈ 6.11 µg/mL).
As for `COc1ccc(NC(=O)COc2ccc([N+](=O)[O-])cc2)cc1`, in the data set on Toxoplasma gondii, the MIC50 was 23 µM (≈ 6.95 µg/mL) and the MIC90 is > 24 µM.
`N#Cc1ccc(Cn2ccc(OCc3ccccc3)cc2=O)c(Cl)c1`: the half-maximal inhibitory concentration (IC50) in data set [2] is > 20000 nM. In addition, the Activity result in the data set on HFF [1] is listed as “Non-toxic”. In the data set with Toxoplasma gondii, the MIC50 is 18 µM (≈ 6.31 µg/mL) and the MIC90 amounted to 23 µM (≈ 8.07 µg/mL).
In the data set with HFF [3], `Oc1ccc(Oc2ccc(O)cc2O)cc1` yielded an Activity of 6 µM. Also, the Activity entry with HFF [1] was “Non-toxic”. For the same compound, in the data set with Toxoplasma gondii, the MIC50 was > 6 µM and the MIC90 is > 6 µM.
Turning to `Oc1ccc(Oc2ccc(Cl)cc2O)cc1`, the Activity in the data set with HFF [3] is > 6 µM. Besides, the Activity entry in the data set on HFF [1] is “Non-toxic”. Also, in the data set with Toxoplasma gondii, the MIC50 was > 6 µM and the MIC90 was > 6 µM.
For the compound `CCCc1cc(O)c(Oc2ccc(C(=O)O)cc2Cl)c(O)c1`, the Activity result with HFF [1] is “Non-toxic”. Besides, in the data set with Toxoplasma gondii, the MIC50 was > 24 µM and the MIC90 is > 24 µM.
Turning to `COc1ccc(NC(=O)/C=C/c2ccc(N)nc2)cc1`, the Activity with HFF [3] was > 6 µM. For the same compound, in the data set on HFF [1], the Activity result was “Non-toxic”. Also, in the data set with Toxoplasma gondii, the MIC50 was > 6 µM and the MIC90 is > 6 µM.
Regarding `CCCc1cc(O)c(Oc2ccc(C#N)cc2Cl)c(OC)c1`, the Activity in the data set on HFF [3] is > 6 µM. The Activity result in the data set on HFF [1] is on record as “Non-toxic”. For the same compound, in the data set on Toxoplasma gondii, the MIC50 is > 6 µM and the MIC90 was > 6 µM.
In turn, `Oc1ccc(Oc2ccccc2)c(O)c1` showed an Activity in the data set on HFF [3] of 6 µM. For the same compound, the Activity result in the data set on HFF [1] is given as “Non-toxic”. For the same compound, in the data set on Toxoplasma gondii, the MIC50 was > 6 µM and the MIC90 was > 6 µM.
Take `CCCc1ccc(Oc2cccc(Cl)c2)c(O)c1`: the Activity with HFF [3] is > 6 µM. Moreover, the Activity entry with HFF [1] is reported as “Non-toxic”. Also, in the data set with Toxoplasma gondii, the MIC50 was > 6 µM and the MIC90 is > 6 µM.
For the compound `CC(=O)Nc1ccc(/C=C/C(=O)N(C)Cc2cc3ccccc3n2C)cn1`, the Activity with HFF [3] was > 6 µM. The Activity result in the data set with HFF [1] is reported as “Non-toxic”. In addition, in the data set with Toxoplasma gondii, the MIC50 is > 6 µM and the MIC90 was > 6 µM.
On to `CCCc1ccc(Oc2cccc(CCO)c2)c(O)c1`, for which the Activity with HFF [3] is > 6 µM. Moreover, the Activity result in the data set with HFF [1] was “Non-toxic”. Moreover, in the data set with Toxoplasma gondii, the MIC50 is > 6 µM and the MIC90 is > 6 µM.
In the case of `CC(C)(C)C(=O)Nc1cc(Cl)ccc1Oc1ccccc1`, the Activity in the data set with HFF [3] was > 6 µM; in the data set with HFF [1], “Non-toxic”. In the data set on Toxoplasma gondii, the MIC50 is > 6 µM. Also, the MIC90 in the data set on Toxoplasma gondii is > 6 µM.
For the compound `O=c1[nH]c2ccccc2n1-c1ccc([N+](=O)[O-])c(Cl)c1`, in the data set with Toxoplasma gondii, the MIC50 is > 24 µM and the MIC90 is > 24 µM.
With `Nc1ccc(/C=C/C(=O)NCc2ccccc2N)cn1`, the Activity with HFF [3] was > 6 µM. In the data set with HFF [1], the Activity result was “Non-toxic”. Besides, in the data set on Toxoplasma gondii, the MIC50 is > 6 µM and the MIC90 is > 6 µM.
On to `Oc1cc(Cl)ccc1Oc1ccccc1`, for which the Activity with HFF [3] is > 6 µM. In addition, the Activity result with HFF [1] is reported as “Non-toxic”. Moreover, in the data set on Toxoplasma gondii, the MIC50 was found to be 5 µM (≈ 1.1 µg/mL) and the MIC90 is > 6 µM.
For the compound `O=C(O)c1ccc(Cn2ccc(OCc3ccccc3)cc2=O)c(Cl)c1`, in the data set with Toxoplasma gondii, the MIC50 was > 24 µM and the MIC90 is > 24 µM.
On to `Nc1ccccc1CNC(=O)COc1ccc([N+](=O)[O-])cc1`, for which, in the data set with Toxoplasma gondii, the MIC50 was > 24 µM and the MIC90 was > 24 µM.
Take `O=c1[nH]c2ccccc2n1S(=O)(=O)c1ccc([N+](=O)[O-])cc1`: in the data set with Toxoplasma gondii, the MIC50 was > 24 µM and the MIC90 is > 24 µM.
Regarding `Oc1cc(Cl)ccc1Oc1ccc(Cl)cc1Cl` [TRICLOSAN], in the data set on HFF [3], the Activity is > 6 µM. In the data set on Toxoplasma gondii, the MIC50 worked out at 5 µM (≈ 1.45 µg/mL) and the MIC90 is > 6 µM.
As to `CCCc1ccc(Oc2cccc([N+](=O)[O-])c2)c(O)c1`, the Activity with HFF [3] came to 6 µM. Further, the Activity result in the data set with HFF [1] is given as “Non-toxic”. Also, in the data set on Toxoplasma gondii, the MIC50 was > 6 µM and the MIC90 was > 6 µM.
For `CCCc1cc(O)c(Oc2ccc(-c3nn[nH]n3)cc2)c(O)c1`, the Activity result in the data set on HFF [1] is reported as “Non-toxic”. In the data set on Toxoplasma gondii, the MIC50 was > 24 µM and the MIC90 was > 24 µM.
As to `CCOC(=O)C(C)OC(=O)c1cc(Oc2ccc(C(F)(F)F)cc2Cl)ccc1[N+](=O)[O-]` (centres undefined) [LACTOFEN], the Activity result in the data set with HFF [1] is recorded as “Non-toxic”. In the data set with Toxoplasma gondii, the MIC50 came out at 16 µM (≈ 7.39 µg/mL) and the MIC90 worked out at 23 µM (≈ 10.6 µg/mL).
`Nc1ccc(Nc2ccccc2)c(N)c1`: the figures for the Activity with HFF [3] and in the data set on HFF [1] were < 1.5 µM and “Non-toxic”, respectively. Moreover, the MIC50 against Toxoplasma gondii was > 6 µM. In addition, the MIC90 with Toxoplasma gondii is > 6 µM.
On to `CCCc1cc(O)c(Oc2ccc(C#N)cc2)c(O)c1`, for which the Activity with HFF [3] was determined as 3 µM. The Activity entry in the data set with HFF [1] is “Non-toxic”. For the same compound, in the data set with Toxoplasma gondii, the MIC50 is > 6 µM and the MIC90 is > 6 µM.
Turning to `O=c1[nH]c2ccccc2n1Cc1ccc([N+](=O)[O-])cc1`, in the data set on Toxoplasma gondii, the MIC50 was found to be 20 µM (≈ 5.39 µg/mL) and the MIC90 is > 24 µM.
For the compound `CC(=O)Nc1ccccc1Oc1ccc(Cl)cc1O`, in the data set with Toxoplasma gondii, the MIC50 is > 24 µM and the MIC90 was > 24 µM.
Consider `O=C(c1ccc([N+](=O)[O-])cc1)n1c(=O)[nH]c2ccccc21`, for which, in the data set with Toxoplasma gondii, the MIC50 was > 24 µM and the MIC90 was > 24 µM.

The MIC50 is an inhibitory concentration at the 50% level, which refers to growth in some studies and to a panel of isolates in others. High values mean lower susceptibility, low ones higher susceptibility. What is called MIC90 is an inhibitory concentration at the 90% level, which refers to growth in some studies and to a panel of isolates in others. A higher MIC90 goes with lower susceptibility. Usually IC50 stands for the concentration needed to halve the response being measured.
